Assay results pooled from the literature.
Compare with care: the assays were run in different laboratories.
Target: Dual specificity mitogen-activated protein kinase kinase 7 (MAP2K7, Homo sapiens, UniProt O14733)
Residues used in one study (O14733 1-419): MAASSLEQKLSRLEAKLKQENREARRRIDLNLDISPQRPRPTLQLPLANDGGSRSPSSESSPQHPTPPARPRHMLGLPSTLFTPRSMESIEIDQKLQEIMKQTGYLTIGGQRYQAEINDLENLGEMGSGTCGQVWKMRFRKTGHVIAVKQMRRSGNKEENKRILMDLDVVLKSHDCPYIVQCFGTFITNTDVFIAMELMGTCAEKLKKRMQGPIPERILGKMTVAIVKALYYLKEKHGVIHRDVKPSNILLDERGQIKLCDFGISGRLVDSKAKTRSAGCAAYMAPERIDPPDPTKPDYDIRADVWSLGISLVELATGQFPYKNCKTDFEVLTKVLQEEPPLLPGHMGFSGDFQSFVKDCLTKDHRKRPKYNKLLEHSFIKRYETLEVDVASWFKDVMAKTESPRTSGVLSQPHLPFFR

Structure (SMILES)	observed	technique	tested at	remaining binding [%]
CN(CCCC(F)(F)F)c1nccc(-c2cnn3ncccc23)n1	binding		1 µM	100
O=C(NCCCN1CCOCC1)c1ccc(Nc2ncc(Cl)c(-c3ccc(Cl)s3)n2)cc1	binding	competition with immobilised ligand	1 µM	87
COc1ccnn2ncc(-c3ccnc(N(C)C)n3)c12	binding		1 µM	73
CS(=O)(=O)N1CCCC(NC(=O)[C@H](CCC2CCCCC2)NC(=O)c2ccc(CNc3ncnc4c3nnn4-c3ccccc3)cc2)C1 (some centres unmarked)	cell-free assay	competition with immobilised ligand	0.1 µM	100
O=C(NCC1CCOCC1)c1n[nH]cc1NC(=O)c1c(F)cccc1F	binding	competition with immobilised ligand	1 µM	84
CN(C)c1ncnc(-c2ccc3nc(Nc4cc(CN5CCN(C(=O)CC(F)(F)F)CC5)ccn4)[nH]c3c2)c1Cl	cell-free assay	competition with immobilised ligand	1 µM	100
CN(c1nccc(-c2cnn3ncccc23)n1)C1CC1	binding		1 µM	100
CN(c1ccnc(CNc2nc(Nc3ccc4c(c3)CC(=O)N4)ncc2C(F)(F)F)n1)S(C)(=O)=O	cell-free assay	competition with immobilised ligand	1 µM	73
Nc1ncc2c(n1)-c1c([nH]c3ccc(C#CC4CC4)cc13)CCCC2	binding	competition with immobilised ligand	1 µM	100
c1cncc(-c2cccc(Nc3nccc(NC4CCCCC4)n3)c2)c1	binding	competition with immobilised ligand	10 µM	100
Cc1cnn2ncc(-c3ccnc(N(C)C)n3)c2c1	binding		1 µM	71
COc1cnc(Nc2cccc(S(N)(=O)=O)c2)nc1N1CCN(c2ccccc2)C(=O)C1	binding	competition with immobilised ligand	1 µM	92
O=C(c1ccc(Nc2nccc(-c3cc4ccccc4s3)n2)cc1)N1CCC(N2CCCC2)CC1	binding	competition with immobilised ligand	1 µM	26
COc1ncc2cc3ccccc3nc2c1C#N	cell-free assay	competition with immobilised ligand	5 µM	95
Cc1c(NC(=O)c2cc(C(N)=O)nc3cc(F)ccc23)c(C(F)(F)F)nn1Cc1ccc(C#N)cc1	cell-free assay	competition with immobilised ligand	1 µM	79
C[C@@H]1CCN(c2nccc(-c3cnn4ncccc34)n2)C1	binding		1 µM	100
CC1=C(C#N)[C@@H](c2ccc3[nH]nc(C)c3c2)C(C#N)=C(c2ccc(Cl)cc2)N1	cell-free assay	competition with immobilised ligand	1 µM	92.2
c1cnn2ncc(-c3ccnc(N4CCC45COC5)n3)c2c1	binding		1 µM	72
Cc1nc(Cc2cccc(C(F)(F)F)c2)sc1-c1ccc(C(N)=O)nc1	cell-free assay	competition with immobilised ligand	1 µM	100
O=C(c1ccc(Nc2ncc(Cl)c(-c3ccc(Cl)s3)n2)cc1)N1CCC(N2CCCC2)CC1	binding	competition with immobilised ligand	1 µM	82
